Measurements collected from several papers.
Lines come from different studies, so protocols differ.
Target: Dual specificity tyrosine-phosphorylation-regulated kinase 1A (DYRK1A, Homo sapiens, UniProt Q13627)

Compound | assay | setting | remaining binding
CN(CCCC(F)(F)F)c1nccc(-c2cnn3ncccc23)n1 | binding | 1 µM | 35%
CN([C@@H]1CCc2c(CC(=O)O)c3ccccc3n2C1)S(=O)(=O)c1ccc(F)cc1 | cell-free assay, competition with immobilised ligand | 1 µM | 69%
COc1ncc2cc3ccccc3nc2c1C#N | cell-free assay, competition with immobilised ligand | 5 µM | 74%
O=C(O)[C@H]1[C@H](Cn2nnc3ccccc3c2=O)CC[C@@H]1C(=O)c1ccc(OCCC2CCOCC2)cc1 | cell-free assay, competition with immobilised ligand | 1 µM | 85%
Nc1ncc2c(n1)-c1c([nH]c3ccc(C#CC4CC4)cc13)CCCC2 | binding, competition with immobilised ligand | 1 µM | 100%
O=C(c1ccc(Nc2nccc(-c3cc4ccccc4s3)n2)cc1)N1CCC(N2CCCC2)CC1 | binding, competition with immobilised ligand | 1 µM | 68%
O=C(Nc1c[nH]nc1C(=O)NC1CCNCC1)c1cc(F)cc(F)c1 | binding, competition with immobilised ligand | 1 µM | 19%
CCOCCn1cc(C(=O)Nc2ccc(-n3nc(-c4cccnc4)cc3C(F)(F)F)cn2)ccc1=O | cell-free assay, competition with immobilised ligand | 1 µM | 77%
c1cncc(-c2cccc(Nc3nccc(NC4CCCCC4)n3)c2)c1 | binding, competition with immobilised ligand | 10 µM | 26%
CNC(=O)[C@@H]1CC[C@@H](n2c(-c3ccc4cnccc4c3)nc3ccc(C(=O)NCc4cccc(C(N)=O)c4)cc32)C1 | binding, competition with immobilised ligand | 1 µM | 100%
O=C(c1ccc(Nc2ncc(Cl)c(-c3ccc(Cl)s3)n2)cc1)N1CCC(N2CCCC2)CC1 | binding, competition with immobilised ligand | 1 µM | 1.8%
Cc1noc([C@H]2C[C@@H](c3ccc(C(F)(F)F)cc3)CN(C(=O)N3CCS(=O)(=O)C3)C2)n1 | cell-free assay, competition with immobilised ligand | 1 µM | 100%
Cc1cnc(Nc2ccc(C(=O)N3CCC(N4CCCC4)CC3)cc2)nc1-c1cc2ccccc2s1 | binding, competition with immobilised ligand | 1 µM | 19%
CCN1CCN(Cc2ccc(C(=O)Nc3ccc(C)c(Oc4ccc5c(c4)CC(=O)N5)c3)cc2C(F)(F)F)CC1 | binding, competition with immobilised ligand | 1 µM | 96%
